B1: tRNA (parent)
chain: GUUCCGUUGGCGUAAUGGUAACGCGUCUCCCUCCUAAGGAGAAGACUGCGGGUUCGAGUCCCGUACGGAACG

Fewer inactive variants are shown than the library holds. Bounds are passed on as bounds.

The variants in this data set derive from B1. Nature of the data set: yeast fitness relative to wild type (ratio to wild type); higher = fitter; tRNA-Arg(CCU), competitive growth, 37 C, YPD. The essentials:
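A pool of Saccharomyces cerevisiae strains, each with a tRNA-Arg(CCU) gene variant at the native genomic locus, was competed in YPD at 37°C for 24 hours across six parallel replicates. The variants had been chemically synthesised at a 3% per-site mutation rate over 69 sites, and gene amplicons before and after competition were read by 100-nucleotide paired-end sequencing. Darwinian fitness relative to wild type rested on changes in genotype frequencies. Genotypes required ≥ 100 starting reads, and estimates < 0.5 were set to 0.5.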
On to GUUUCGUUGGCGUAAUGGUAACGCGUCUCACUCCUAAGGAGUAGACUGCGGGUUCGAGUCCCGUACGGAACG [C4U C30A A42U], for which the yeast fitness came to 0.529.
The result for GUUUCGUUGGCGUAAUGGUAACGCGUCUCACUCCUAAGGAGCAGACUGCGGGUUCGAGUCCCGUACGGAACG [C4U C30A A42C] reads 0.582.
With GUUUCGUUGGCGUAAUGGUAACGCGUCUCUCUCCUAAGGAGAAGACUGCGGGUUCGAGUCCAGUACGGAACG [C4U C30U C62A], the yeast fitness was at most 0.5.
Consider GUUUCGUUGGCGUAAUGGUAACGCGUCUCGCUCCUUAGGAGAAGACUGCGGGUUCGAGUCCCGUACGGACCG [C4U C30G A36U A70C], for which the yeast fitness is at most 0.5.
In the case of GUUUCGUUGGCGUAAUGGUAACGCGUCUCACUCCUAAGGAGAAGACUGCGGGUUCGAGUCCCGUACGGAUCG [C4U C30A A70U], the yeast fitness was found to be 0.799.
For the variant GUUUCGUUGGCGUAAUGGUAACGCGUCUCACUCCUAAGGAGAAGACUGCGGGUUCGAGUCCCGUACGGAGCG [C4U C30A A70G], the yeast fitness is 0.769.
In the case of GUUUCGUUGGCGUAAUGGUAACGCGUCUCACUCCUAAGGAGAAGACUGCGGGUUGGAGUCCCGUACGGAACG [C4U C30A C55G], the yeast fitness was determined as 0.549.
Take GUUUCGUUGGCGUAAUGGUAACGCGUCUCACUCCUGAGGAGAAGACUGCGGGUUCGAGUCCCGUACGGAACG [C4U C30A A36G]: the yeast fitness is 0.839.
The result for GUUUCGUUGGCGUAAUGGUAACGCGUCUUCCUCCUAAGGAGAAGACUGCAGGUUCGAGUCCCAUACGGAACG [C4U C29U G50A G63A] reads at most 0.5; that for GUUUCGUUGGCGUAAUGGUAACGCGUCUUCCUCCUAAGCAGAAGACUGCGGGUUCGAGUCCCGUACGGAACG [C4U C29U G39C], 0.536.
As for GUUUCGUUGGCGUAAUGGUAACGCGUCUCUCUCCUAAAGAGAAGACUGCGGGUUCGAGUCCCGUACGCAACG [C4U C30U G38A G68C], the yeast fitness is at most 0.5.
Consider GUUUCGUUGGCGUAAUGGUAACGCGUCUCACUCCUAACGAGAAGACUGCGGGUUCGAGUCACGUACGGAACG [C4U C30A G38C C61A], for which the yeast fitness was at most 0.5.
Take GUUUCGUUGGCGUAAUGGUAACGCGUCUCACUCCUAAGGAGAAGUCUGCGGGUUCGAGUCCCGUACGGAACG [C4U C30A A45U]: the yeast fitness is 0.77.
The figure for GUUUCGUUGGCGUAAUGGUAACGCGUCUUCCUCCUAAGGAGAAGACUGCGGGUUCGAGUCCCGUACGGAACG [C4U C29U] is 1; for GUUUCGUUGGCGUAAUGGUAACGCGUCUCUCUCCUAAGGAGAAGACUGCGGGUUCGAGUCCCGUACGGAACG [C4U C30U] it is 0.931.
Take GUUUCGUUGGCGUAAUGGUAACGCGUCUCGCUCCUAAGGAGAAGACUGCGGGUUCGAGUCCCGUACGGAACG [C4U C30G]: the yeast fitness amounted to 0.801.
Turning to GUUUCGUUGGCGUAAUGGUAACGCGUCUCUCUCCUAAGGAGAAGACUGCGGGUUCGAGUCCCGUACGGUACG [C4U C30U A69U], the yeast fitness is 0.736.
As for GUUUCGUUGGCGUAAUGGUAACGCGUCUUCUUCCUAAGGAGAAGACUGCGGGUUCGAGCCCCGUACGGAACG [C4U C29U C31U U59C], the yeast fitness is at most 0.5.
The figure for GUUUCGUUGGCGUAAUGGUAACGCGUCUCUCUCCUAAGGAGAAGACUCCGGGUUCGAGUCCCGUACGCAACG [C4U C30U G48C G68C] is at most 0.5; for GUUUCGUUGGCGUAAUGGUAACGCGUCUUGCUCCUAAGGAGAAGACUGCGGGUUCGAGUCCCGUACGGAACG [C4U C29U C30G] it is at most 0.5; for GUUUCGUUGGCGUAAUGGUAACGCGUCUCUGUCCUAAGGAGAAGACUGCGGGUUCGAGUCCUGUACGGAACG [C4U C30U C31G C62U] it is 0.766.
Take GUUUCGUUGGCGUAAUGGUAACGCGUCUCACUCCUAAGGAGAAGACUGCGGGUUCGAGUCCCGUGCCGAACG [C4U C30A A65G G67C]: the yeast fitness was at most 0.5.
Take GUUUCGUUGGCGUAAUGGUAACGCGUCUCACUCCUAAGGAGAAGAGUGUGGGUUCGAGUCCCGUACGGAACG [C4U C30A C46G C49U]: the yeast fitness stood at 0.57.
Regarding GUUUCGUUGGCGUAAUGGUAACGCGUCUCACUCCUAAGGAGAAGACUGUGGGUUCGAGUCCCGUACGGAACG [C4U C30A C49U], the yeast fitness was determined as 0.825.
The result for GUUUCGUUGGCGUAAUGGUAACGCGUCUCACUCCUAAGGAGAAGACUGCGGGUUCGAGUCCCGUACCGAACG [C4U C30A G67C] reads 0.731; that for GUUUCGUUGGCGUAAUGGUAACGCGUCUUCCUCCUAAGGAGAAGACUGCGGGUUCGAGUCCUGCUCGGAACG [C4U C29U C62U U64C A65U], at most 0.5; that for GUUUCGUUGGCGUAAUGGUAACGCGUCUCACUCCUAAGGAGAAGACUGCGGGUUCGAGUGCCGUACGGAACG [C4U C30A C60G], 0.6.
Turning to GUUUCGUUGGCGUAAUGGUAACGCGUCUCACUCCCAAGGAGAAGACUGCGGGUUCGAGUCCCGUACGGAACG [C4U C30A U35C], the yeast fitness worked out at 0.77.
On to GUUUCGUUGGCGUAAUGGUAACGCGUCUCACUCCUAAGGAGAAGACUGCGGGCUCGAGUCCCGUACGGAGCG [C4U C30A U53C A70G], for which the yeast fitness was at most 0.5.
The figure for GUUUCGUUGGCGUAAUGGUAACGCGUCUCGCUCCUAAGGAGAAGACUGCGCGUUCUAGUCCCGUGCGGAACG [C4U C30G G51C G56U A65G] is at most 0.5; for GUUUCGUUGGCGUAAUGGUAACGCGUCUCACUCCUAAGCAGAAGACUGCGGGUUCGAGUCCCGUACGGAACG [C4U C30A G39C] it is 0.598; for GUUUCGUUGGCGUAAUGGUAACGCGUCUUCCUCCUAAGGAGAUGACUGCGGGUUCGAGUCCCGUACGGAACG [C4U C29U A43U] it is 0.756.
The result for GUUUCGUUGGCGUAAUGGUAACGCGUCUCACUCCUAAGGAGAAGACUGCGGGUUCGAGUCCCGCACGGAACG [C4U C30A U64C] reads 0.92; that for GUUUCGUUGGCGUAAUGGUAACGCGUCUCACUCCUAAGGAGAAGACUGCGGGUUCGGGUCCCGUACGGAACG [C4U C30A A57G], 0.806; that for GUUUCGUUGGCGUAAUGGUAACGCGUCUCACUCCUAAGGAGAAGACUGCGGGUCCGAGUCCCGUACGGAACG [C4U C30A U54C], 0.739.
As for GUUUCGUUGGCGUAAUGGUAACGCGUCUUCCUCCUUAGGAGAAGACUGCGGGUUCGAGUCCCGUUCGGAACG [C4U C29U A36U A65U], the yeast fitness worked out at 0.557.
Regarding GUUUCGUUGGCGUAAUGGUAACGCGUCUCGCUCCUUAGGAGAAGACUGCGGGUUCGAGUCCCGUACGGAACG [C4U C30G A36U], the yeast fitness was 0.563.
With GUUUCGUUGGCGUAAUGGUAACGCGUCUCGCUCCUAAGGAGAAGAUUGCGGAUUCGAGUCCCGUCCGGAACG [C4U C30G C46U G52A A65C], the yeast fitness is at most 0.5.

Values taken from the RNAGym collection of RNA variant scans (doi:10.1126/science.aae0568).
